Measured values from ChEMBL document CHEMBL3393006, “A new iridoid, verbascoside and derivatives with inhibitory activity against Taq DNA polymerase” (Bioorg Med Chem Lett, 2015).
The source made the active and inactive calls. The calls are words filed in the database; no cut-off is given here.

tested on: Thermus aquaticus; assay: (§1) Inhibition of Thermus aquaticus DNA polymerase by PCR analysis
Outline: (§2)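 Taq DNA polymerase (2.5 U) run in PCR mix of 40 mM Tris-acetate pH 8.3, 15 mM MgCl2, […], 2.5 mM each dNTP. Compounds were dissolved in DMSO and tested at varying concentrations, with 1:2 serial dilutions. Cycling was 35 cycles: 95 °C 1 min, 56 °C annealing, 72 °C 90 s. Read-out was densitometry of ethidium bromide-stained agarose gel bands. IC50 was interpolated from plots of activity versus inhibitor concentration.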

SMILES	inhibition
O=C(OC[C@H]1O[C@@H](O[C@@H]2OC=C[C@H]3[C@@H](OC(=O)c4ccccc4)[C@@H]4O[C@]4(COC(=O)c4ccccc4)[C@@H]23)[C@H](O)[C@@H](OC(=O)c2ccccc2)[C@@H]1OC(=O)c1ccccc1)c1ccccc1	inactive
CC(=O)OC[C@H]1O[C@@H](O[C@@H]2OC=C[C@H]3[C@@H](OC(C)=O)[C@@H]4O[C@]4(COC(C)=O)[C@@H]23)[C@H](OC(C)=O)[C@@H](OC(C)=O)[C@@H]1OC(C)=O	inactive
CC(=O)OC[C@H]1O[C@@H](O[C@@H]2OC=C[C@H]3[C@@H](OC(C)=O)[C@@H]4O[C@]4(COC(C)=O)[C@@H]23)[C@H](O)[C@@H](O)[C@@H]1O	inactive
CC(C)(C)[Si](OC[C@H]1O[C@@H](O[C@@H]2OC=C[C@H]3[C@@H](O[Si](c4ccccc4)(c4ccccc4)C(C)(C)C)[C@@H]4O[C@]4(CO[Si](c4ccccc4)(c4ccccc4)C(C)(C)C)[C@@H]23)[C@H](O)[C@@H](O[Si](c2ccccc2)(c2ccccc2)C(C)(C)C)[C@@H]1O)(c1ccccc1)c1ccccc1	inactive
CC(=O)OC[C@]12O[C@H]1[C@H](O)[C@@H]1C=CO[C@@H](O[C@@H]3O[C@H](CO)[C@@H](O)[C@H](O)[C@H]3O)[C@@H]12	inactive
CC(C)(C)[Si](OC[C@H]1O[C@@H](O[C@@H]2OC=C[C@H]3[C@@H](O[Si](c4ccccc4)(c4ccccc4)C(C)(C)C)[C@@H]4O[C@]4(CO[Si](c4ccccc4)(c4ccccc4)C(C)(C)C)[C@@H]23)[C@H](O)[C@@H](O)[C@@H]1O)(c1ccccc1)c1ccccc1	inactive

biological target: not listed separately; assay: as §1; outline: as §2

SMILES	IC50
CC(C)(C)[Si](C)(C)OC[C@H]1O[C@@H](O[C@@H]2OC=C[C@H]3[C@@H](O[Si](C)(C)C(C)(C)C)[C@@H]4O[C@]4(CO[Si](C)(C)C(C)(C)C)[C@@H]23)[C@H](O)[C@@H](O)[C@@H]1O	5.57 µM
OCC1O[C@@H](O[C@@H]2OC=C[C@H]3[C@@H](O)[C@@H]4O[C@]4(CO)[C@@H]23)C(O)C(O)[C@@H]1O (single isomer, unassigned)	21.6 µM
CC(C)(C)[Si](C)(C)OC[C@]12O[C@H]1[C@H](O[Si](C)(C)C(C)(C)C)[C@@H]1C=CO[C@@H](O[C@@H]3O[C@H](CO)[C@@H](O)[C@H](O)[C@H]3O)[C@@H]12	78.1 µM
